# Data as given in ChEMBL document CHEMBL5303300, “EUbOPEN Chemogenomics Library - Multiplex” (2023).
# Where “and” joins values, the source holds several entries; their conditions need not be identical. Equal values may be shown once.
# Tested on: HEK-293T
# Test: Multiplex assay against HEK293T
# Format: toxicity, cell-based
# Conditions: human, number of replicates 2
# Outline: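 Compound was added to live cells that had been stained at seeding with Hoechst33342, BioTracker Green Microtubule Cytoskeleton Dye, MitoTracker Red and Annexin V Alexa Fluor 680, and imaging followed on a CQ1 microscope at 37°C and 5% CO2. CellPathfinder machine-learning gating divided cells into Hoechst high-intensity objects or normal cells, normal cells into healthy, pyknosed or fragmented nuclei, and pyknosed cells into mitotic or apoptotic. Tubulin, mitochondrial-mass and membrane-permeability phenotypes are per cents of healthy-nucleus cells.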
# [1] = 12 h, 1 µM, compound concentration 1 uM
# [2] = 12 h, 10 µM, compound concentration 10 uM
# [3] = 24 h, 1 µM, compound concentration 1 uM
# [4] = 24 h, 10 µM, compound concentration 10 uM
# [5] = 48 h, 1 µM, compound concentration 1 uM
# [6] = 48 h, 10 µM, compound concentration 10 uM
smiles,measurement,setting,value
Cc1ccc(C(=O)Nc2cc(N3CCN(C)CC3)cc(C(F)(F)F)c2)cc1-n1cc(-c2cnn(C)c2C)nn1.Cl,Population Apoptotic (%),[1],57% and 65%
same,Population Fragmented Nuclei (%),[1],4% and 5%
same,Population Healthy Nuclei (%),[1],73% and 76%
same,Population Hoechst High Intensity Objects (%),[1],11% and 9%
same,Population Membrane Permeable-Phenotype (%),[1],5% and 4%
same,Population Mitochondria Different-Phenotype (%),[1],26% and 20%
same,Population Mitotic Cells (%),[1],42% and 35%
same,Population Normal (%),[1],88% and 90%
same,Population Pyknosed Nuclei (%),[1],22% and 17%
same,Population Tubulin-Different-Phenotype (%),[1],74% and 71%
same,Total Cell Count,[1],510 and 505
same,Population Apoptotic (%),[2],61% and 68%
same,Population Fragmented Nuclei (%),[2],2% and 3%
same,Population Healthy Nuclei (%),[2],81% and 82%
same,Population Hoechst High Intensity Objects (%),[2],4% and 5%
same,Population Membrane Permeable-Phenotype (%),[2],8% and 12%
same,Population Mitochondria Different-Phenotype (%),[2],25% and 17%
same,Population Mitotic Cells (%),[2],38% and 31%
same,Population Normal (%),[2],95% and 94%
same,Population Pyknosed Nuclei (%),[2],16% and 14%
same,Population Tubulin-Different-Phenotype (%),[2],88% and 86%
same,Total Cell Count,[2],680 and 697
same,Population Apoptotic (%),[3],70% and 51%
same,Population Fragmented Nuclei (%),[3],8% and 10%
same,Population Healthy Nuclei (%),[3],77% and 76%
same,Population Hoechst High Intensity Objects (%),[3],10%
same,Population Membrane Permeable-Phenotype (%),[3],3% and 2%
same,Population Mitochondria Different-Phenotype (%),[3],16% and 9%
same,Population Mitotic Cells (%),[3],29% and 48%
same,Population Normal (%),[3],89%
same,Population Pyknosed Nuclei (%),[3],14% and 12%
same,Population Tubulin-Different-Phenotype (%),[3],57% and 53%
same,Total Cell Count,[3],759 and 691
same,Population Apoptotic (%),[4],56% and 59%
same,Population Fragmented Nuclei (%),[4],2% and 4%
same,Population Healthy Nuclei (%),[4],83%
same,Population Hoechst High Intensity Objects (%),[4],6% and 9%
same,Population Membrane Permeable-Phenotype (%),[4],8% and 11%
same,Population Mitochondria Different-Phenotype (%),[4],25% and 22%
same,Population Mitotic Cells (%),[4],43% and 40%
same,Population Normal (%),[4],93% and 90%
same,Population Pyknosed Nuclei (%),[4],13% and 12%
same,Population Tubulin-Different-Phenotype (%),[4],88% and 85%
same,Total Cell Count,[4],748 and 730
same,Population Apoptotic (%),[5],35% and 32%
same,Population Fragmented Nuclei (%),[5],13% and 11%
same,Population Healthy Nuclei (%),[5],81% and 84%
same,Population Hoechst High Intensity Objects (%),[5],10%
same,Population Membrane Permeable-Phenotype (%),[5],9% and 6%
same,Population Mitochondria Different-Phenotype (%),[5],1%
same,Population Mitotic Cells (%),[5],64% and 67%
same,Population Normal (%),[5],89%
same,Population Pyknosed Nuclei (%),[5],5% and 4%
same,Population Tubulin-Different-Phenotype (%),[5],23% and 35%
same,Total Cell Count,[5],1722 and 1279
same,Population Apoptotic (%),[6],37% and 52%
same,Population Fragmented Nuclei (%),[6],8%
same,Population Healthy Nuclei (%),[6],83% and 86%
same,Population Hoechst High Intensity Objects (%),[6],5% and 8%
same,Population Membrane Permeable-Phenotype (%),[6],15% and 14%
same,Population Mitochondria Different-Phenotype (%),[6],8%
same,Population Mitotic Cells (%),[6],62% and 47%
same,Population Normal (%),[6],94% and 91%
same,Population Pyknosed Nuclei (%),[6],7% and 5%
same,Population Tubulin-Different-Phenotype (%),[6],79%
same,Total Cell Count,[6],1207 and 1093
COc1ccc(-c2cc3c(C)nc(N)nc3n([C@H]3CC[C@H](OCCO)CC3)c2=O)cn1 [PF-04691502],Population Apoptotic (%),[1],74% and 67%
same,Population Fragmented Nuclei (%),[1],3% and 2%
same,Population Healthy Nuclei (%),[1],86% and 87%
same,Population Hoechst High Intensity Objects (%),[1],12% and 13%
same,Population Membrane Permeable-Phenotype (%),[1],0% and 2%
same,Population Mitochondria Different-Phenotype (%),[1],36% and 56%
same,Population Mitotic Cells (%),[1],25% and 32%
same,Population Normal (%),[1],87% and 86%
same,Population Pyknosed Nuclei (%),[1],10%
same,Population Tubulin-Different-Phenotype (%),[1],60% and 67%
same,Total Cell Count,[1],425 and 310
same,Population Apoptotic (%),[2],73% and 71%
same,Population Fragmented Nuclei (%),[2],7% and 3%
same,Population Healthy Nuclei (%),[2],69% and 75%
same,Population Hoechst High Intensity Objects (%),[2],24% and 19%
same,Population Membrane Permeable-Phenotype (%),[2],1% and 5%
same,Population Mitochondria Different-Phenotype (%),[2],80% and 72%
same,Population Mitotic Cells (%),[2],26% and 28%
same,Population Normal (%),[2],75% and 80%
same,Population Pyknosed Nuclei (%),[2],23% and 21%
same,Population Tubulin-Different-Phenotype (%),[2],77% and 78%
same,Total Cell Count,[2],170 and 187
same,Population Apoptotic (%),[3],71% and 78%
same,Population Fragmented Nuclei (%),[3],7%
same,Population Healthy Nuclei (%),[3],76% and 81%
same,Population Hoechst High Intensity Objects (%),[3],24% and 20%
same,Population Membrane Permeable-Phenotype (%),[3],1%
same,Population Mitochondria Different-Phenotype (%),[3],40% and 55%
same,Population Mitotic Cells (%),[3],28% and 21%
same,Population Normal (%),[3],75% and 79%
same,Population Pyknosed Nuclei (%),[3],16% and 10%
same,Population Tubulin-Different-Phenotype (%),[3],64% and 68%
same,Total Cell Count,[3],314 and 266
same,Population Apoptotic (%),[4],66% and 60%
same,Population Fragmented Nuclei (%),[4],9% and 7%
same,Population Healthy Nuclei (%),[4],70% and 77%
same,Population Hoechst High Intensity Objects (%),[4],26% and 30%
same,Population Membrane Permeable-Phenotype (%),[4],2% and 0%
same,Population Mitochondria Different-Phenotype (%),[4],72% and 61%
same,Population Mitotic Cells (%),[4],33% and 40%
same,Population Normal (%),[4],73% and 69%
same,Population Pyknosed Nuclei (%),[4],20% and 14%
same,Population Tubulin-Different-Phenotype (%),[4],79% and 69%
same,Total Cell Count,[4],163 and 192
same,Population Apoptotic (%),[5],70% and 77%
same,Population Fragmented Nuclei (%),[5],9% and 10%
same,Population Healthy Nuclei (%),[5],69% and 65%
same,Population Hoechst High Intensity Objects (%),[5],28% and 27%
same,Population Membrane Permeable-Phenotype (%),[5],0% and 1%
same,Population Mitochondria Different-Phenotype (%),[5],42% and 44%
same,Population Mitotic Cells (%),[5],29% and 22%
same,Population Normal (%),[5],71% and 72%
same,Population Pyknosed Nuclei (%),[5],20% and 24%
same,Population Tubulin-Different-Phenotype (%),[5],69% and 75%
same,Total Cell Count,[5],275 and 280
same,Population Apoptotic (%),[6],70% and 64%
same,Population Fragmented Nuclei (%),[6],14% and 18%
same,Population Healthy Nuclei (%),[6],74%
same,Population Hoechst High Intensity Objects (%),[6],31% and 28%
same,Population Membrane Permeable-Phenotype (%),[6],0% and 1%
same,Population Mitochondria Different-Phenotype (%),[6],40% and 27%
same,Population Mitotic Cells (%),[6],30% and 35%
same,Population Normal (%),[6],68% and 71%
same,Population Pyknosed Nuclei (%),[6],10% and 6%
same,Population Tubulin-Different-Phenotype (%),[6],61% and 50%
same,Total Cell Count,[6],273 and 293
